Source: paper PMC7501995 (Cell metabolism, 2020)

Experiments:
[1] = Off-target liability panel; settings: currently available panel
[2] = tested on: TXNIP expression in primary mouse islets; test: TXNIP expression by qPCR in primary mouse islets at high glucose; assay type: cell-based; settings: 25 mM glucose, 1 μM, 24 h
Outline: (§1)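 INS-1 cells, C57BL/6J mouse islets (collagenase XI-isolated) or human islets (at least three donors, same-donor controls) kept overnight in 5 mM glucose RPMI 1640. Then incubated 24 h in 25 mM glucose RPMI 1640 with or without 1 µM test compound. TXNIP and related mRNAs measured by qRT-PCR; n = 6 (INS-1) or 3 (mouse islets) independent experiments.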

[3] = tested on: TXNIP expression in human islets; assay type: cell-based
Outline: as §1

C57BL/6J mice [4] = test: Oral administration in drinking water to wild-type C57BL/6J mice; assay type: in vivo, mouse
C57BL/6J mice [5] = test: Hyperinsulinemic-euglycemic clamp in lean C57BL/6J mice; assay type: in vivo, mouse
Outline: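 Lean C57BL/6J or db/db mice given a jugular vein catheter 5–6 days beforehand; treated with test compound and fasted overnight. 2 h hyperinsulinemic-euglycemic clamp run in awake mice with human insulin (150 mU/kg prime, then 2.5 mU/kg/min). Tissue uptake in gastrocnemius and epididymal WAT from 2-[14C]DG-6-phosphate, separated by ion-exchange, and the plasma 2-[14C]DG profile. n = 5–6 mice/group.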

[6] = tested on: primary mouse hepatocytes; test: Hepatocyte glucose output; assay type: cell-based
Outline: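 Hepatocytes were isolated from male C57BL/6J, liver-specific GcgR-knockout or Txnip-deficient mice and plated on collagen at 3 × 10^5 cells/well in serum-free DMEM. After 4 h attachment, they were treated 24h with graded test-compound concentrations. For the last 6h, cells were washed twice in PBS and placed in serum-, glucose- and phenol red-free DMEM, with or without lactate (10 mM) and/or glucagon (100 nM). Medium glucose was read colorimetrically and normalized to total protein; n = 3–4 mice.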

[7] = Plasma concentration and oral bioavailability in mice; assay type: in vivo, mouse
[8] = C57BL/6J mice, oral 100 mg/kg/day
[9] = livers of treated C57BL/6J mice
[10] = male C57BL/6J mice, oral 100 mg/kg/day, 3 weeks

For `CS(=O)(=O)NCC1CCCN(c2ncnc3ccc(C(F)(F)F)cc23)C1` (stereo not shown) [SRI-37330, N-((1-(6-(trifluoromethyl)quinazolin-4-yl)piperidin-3-yl)methyl)methanesulfonamide], the off-target liabilities [1] was “lack of off-target liabilities”, the “TXNIP expression in the context of high glucose” value [2] was “significantly inhibit TXNIP expression” and the “expression of other arrestin genes ARRB1 and ARRDC3 and of thioredoxin” value ([3]; human islets, qRT-PCR, negative controls) was “not affected”. The “TXNIP expression in the context of high glucose” value ([3]; isolated human islets, 25 mM glucose, 1 μM, 24 h) was “significantly inhibit TXNIP expression”, the fasting blood glucose (C57BL/6J mice [4]; [8]) was “slightly, but significantly lower” and the fasting serum glucagon (C57BL/6J mice [4]; [8]) was “lower”. For the same compound, the fasting serum insulin (C57BL/6J mice [4]; [8]) was “unchanged”, the non-fasting blood glucose (C57BL/6J mice [4]; C57BL/6J mice, oral 100 mg/kg/day, within 3 days, persisted 3 weeks) was “small but significant decrease in blood glucose levels” and the “insulin tolerance test (ITT)” value (C57BL/6J mice [4]; C57BL/6J mice, oral 100 mg/kg/day, 1 U/kg insulin i.p.) was “remained unaltered”. The “intraperitoneal glucose tolerance test (GTT)” value (C57BL/6J mice [4]; C57BL/6J mice, oral 100 mg/kg/day, 3 g/kg glucose i.p. after 4 h fast) was “consistently and significantly improved glucose tolerance”, the “blood glucose during insulin-induced hypoglycemia” value (C57BL/6J mice [4]; fasting mice, 15 min after insulin bolus 1 U/kg) was “able to maintain their blood glucose levels equally well to untreated controls” and the “fatty liver (liver histology)” value (C57BL/6J mice [4]; lean mice) was “did not lead to any fatty liver”. For the same compound, the “liver expression of Pck1 and G6pc” value (C57BL/6J mice [4]; [9]) was “lower expression”, the liver glycogen content (C57BL/6J mice [4]; [9]) was “higher glycogen content” and the tolerability (C57BL/6J mice [4]; male C57BL/6J mice, oral 100 mg/kg/day in drinking water, 3 weeks) was “well tolerated”. The body weight (C57BL/6J mice [4]; [10]) was “no change in body weight”, the “gross abnormalities in organs at sacrifice” value (C57BL/6J mice [4]; [10]) was “no gross abnormalities in any organs” and the “safety profile in vivo” value (C57BL/6J mice [4]; mouse, in vivo) was “excellent safety profile in vivo”. The “liver and serum triglyceride levels” value (C57BL/6J mice [4]; treated C57BL/6J mice) was “lower liver and serum triglyceride levels”, the liver transaminase levels (C57BL/6J mice [4]; treated C57BL/6J mice) was “did not cause any elevation in liver transaminase levels” and the glucose infusion rates (C57BL/6J mice [5]; lean C57BL/6J mice) was “comparable between groups”. For the same compound, the hepatic insulin action (C57BL/6J mice [5]; lean C57BL/6J mice) was “comparable between groups”, the “insulin-stimulated glucose uptake in white adipose tissue” value (C57BL/6J mice [5]; lean C57BL/6J mice, epididymal) was “comparable between groups” and the “insulin-stimulated glucose uptake in skeletal muscle” value (C57BL/6J mice [5]; lean C57BL/6J mice, gastrocnemius) was “comparable between groups”. For the same compound, the “basal hepatic glucose production” value (C57BL/6J mice [5]; lean awake C57BL/6J mice) was “significantly downregulated”, the insulin sensitivity (C57BL/6J mice [5]; lean awake C57BL/6J mice) was “no alteration in insulin sensitivity” and the hepatocyte glucose output ([6]; GcgR−/−L hepatocytes, glucagon present) was “no longer able to inhibit hepatocyte glucose output or cAMP production”. The glucose output ([6]; primary hepatocytes of TXNIP-deficient mice, glucagon present) was “maintained its ability to block glucose output and glucagon-induced cAMP production”, the “basal or stimulated glucose output in the absence of glucagon” value ([6]; wild-type primary hepatocytes, 24h, no substrate or lactate) was “did not affect basal or stimulated glucose output” and the average plasma concentration ([7]; mice, 100 mg/kg/day in the drinking water) was 5 µmol/L. For the same compound, the oral bioavailability ([7]; mouse, in vivo, po) was “orally bioavailable”.
